# High-throughput results: PubChem BioAssay, several laboratories
# An excerpt weighted towards active compounds, which were near 2.1% of everything screened.
# bCat nuc transl – beta-catenin nuclear translocation modulation | HeLa beta-catenin nuclear translocation, immunofluorescence imaging | nuclear translocation activity, % at 5 µM | actives 0.3% (n = 190,000);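 active = nuclear translocation activity above 50% at 5 µM, with a well cell count of 50 or more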;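 note: per-cell ratio of nuclear to cytoplasmic median beta-catenin stain intensity; plate controls were DMSO negative control for no effect and GSK-3 inhibitor IX positive control for full effect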
#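 assay system = human HeLa cells, endogenous beta-catenin | times = compound treatment 24 h, 37°C, 5% CO2 | detection = Anti-beta-catenin immunofluorescence on PFA-fixed, Triton-permeabilized cells, DAPI nuclei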
# IEC-6 tox – IEC-6 cytotoxicity, counter-screen for KLF5 inhibitors; luminescence viability; inhibition, % at 5 µM; actives 0.78% (n = 290,000); AID 1825; in the data active = inhibition above about 22%;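 note: 0% = plate median of test compound wells and 100% = cytotoxic reference compound wells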
# KLF5 inh – inhibitors of KLF5 expression | DLD-1 KLF5 promoter-luciferase reporter, luminescence | inhibition, % at 5 µM | actives 0.23% (n = 290,000);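 active = inhibition above a per-plate limit of that plate's mean compound inhibition plus 3 SD, cut at about 60% in these data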;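 note: 0% = DMSO wells and 100% = LY294002 at 200 µM; higher means less KLF5 promoter-driven luciferase light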
# MT stabilizer – microtubule stabilizers in HeLa cells; HeLa tubulin immunostaining HCS, 24 h; share of cells brighter than vehicle mean+2SD; % tubulin-high responders, % at 10 µM; actives 0.83% (n = 200,000);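 active = plate Z-score above 3 for both tubulin-high and condensed-nucleus cell shares, with cell loss under 80%, at 10 µM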;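 note: anti alpha tubulin signal scored within the nucleus-defined area of each cell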
# BaF3 parental – parental Ba/F3 viability inhibition as JAK2V617F counter-screen; CellTiter-Glo ATP luminescence; inhibition, % at 5.6 µM; actives 1.1% (n = 220,000); AID 1486;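 active = inhibition above a per-campaign cutoff, the mean inhibition of all tested compounds plus 3 SD, cut at about 27% in these data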;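 note: 0% = DMSO wells and 100% = JAK Inhibitor I control wells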
# Ba/F3 V617F tox – lowers viability of Ba/F3 cells expressing EpoR and JAK2V617F. actives 1.1% (n = 220,000). AID 1446. ATP luminescence. inhibition, % at 5.6 µM;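 active = inhibition above the campaign mean plus 3 SD over all tested compounds, cut at about 24% in these data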;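 note: cytokine-independent growth of Ba/F3 cells driven by EpoR plus mutant JAK2; 0% = DMSO-treated cells and 100% = JAK inhibitor I control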
# An asterisk follows results filed as active; . = not tested or not shown.
SMILES,bCat nuc transl,IEC-6 tox,KLF5 inh,MT stabilizer,BaF3 parental,Ba/F3 V617F tox
Cc1cc(CNC(=O)CCc2nnc(CCCc3ccccc3)o2)nn1C,1.8,1.1,-23.2,1.0,10.4,3.5
CC(=O)Nc1ccc(/C(C)=N/NC(=O)c2ccc(F)cc2)cc1,-3.6,-1.1,-26.4,3.5,5.6,0.2
CCOC(=O)N1CCN(c2c(NCc3cccs3)c(=O)c2=O)CC1,.,1.3,7.6,20.4*,8.5,-2.5
Cc1nc(NC(=O)c2ccccc2)sc1Cc1ccc2c(c1)OCO2,.,3.6,-34.4,11.2*,7.8,3.2
CCc1nc2nc(C)c(NS(=O)(=O)c3ccc(C4CCCCC4)cc3)c(=O)n2[nH]1,.,2.9,-24.9,.,.,.
Cc1cc(C(=O)COC(=O)c2nccnc2N)c(C)n1C,-1.3,4.1,-141.8,3.7,5.7,2.0
COc1cccc(C(=O)N/N=C(/c2ccccc2)c2ccccn2)c1,-0.7,18.9,20.1,2.1,96.7*,101.0*
COc1ccc2[nH]c3c(c2c1)CCNC3C1CC=C(C)CC1 (centres undefined),51.4*,10.6,-12.2,9.3*,3.4,-0.5
CC(/C=N/NC(=O)c1cccs1)=C\c1ccccc1,-0.8,8.2,-106.3,4.2,-1.4,-1.4
COc1ccc(/C=N/n2cnc3c([nH]c4ccc(F)cc43)c2=O)cc1CSc1ccccn1,-0.8,-3.3,-27.7,.,-2.7,-1.7
Cc1ccc(C2CC(C(F)F)n3ncc(C(=O)Nc4cnn(Cc5ccccc5C)c4)c3N2)cc1 (centres undefined),5.1,2.1,12.7,27.6*,0.0,1.1
O=C(COC(=O)c1ccccc1C(=O)c1ccccc1)NCCc1ccc(Cl)cc1Cl,2.8,5.5,-22.8,2.5,5.2,3.3
Cc1ccsc1/C=N/NC(=O)c1ccncc1,-1.3,1.1,6.8,2.1,1.7,1.4
Cc1ccc(NC(=O)N2CCCC2C(=O)Nc2nnc(C(C)C)s2)cc1 (centres undefined),.,-4.8,-19.5,.,.,.
CCOC(=O)C1CCN(C(=O)CCCNC(=O)Cn2cnc3sc(C)c(C)c3c2=O)CC1,.,-9.5,-16.5,.,.,.
O=c1cc(-c2ccccc2)[nH]c2nc3ccccc3n12,0.9,13.4,-83.8,44.2*,7.8,5.4
O=C(NC1CCCC1)C(c1ccccc1F)N(C(=O)Cc1cccs1)c1ccc2c(c1)OCCO2 (centres undefined),0.8,3.6,-6.9,1.3,6.7,-0.6
COc1cc(N)c(Cl)cc1Cl,0.3,-8.7,-20.9,3.0,3.4,-2.8
O=C1c2cccc3c(Cl)ccc(c23)C(=O)N1O,1.4,21.9*,-1.6,6.2,5.3,-1.6
COc1ccccc1N=C(C)C1=C(O)CC(c2ccccc2)CC1=O (centres undefined),52.0*,-6.7,-6.3,7.2,9.9,6.7
N#CC1=C(N)NC(SCc2ccc(F)cc2)=C(C#N)C12CCCCC2,.,9.4,-20.2,46.7*,5.3,-0.4
CC1SCC(NC(=O)c2ccc(Cl)cc2)CS1 (centres undefined),-0.5,7.9,-46.7,.,45.6*,-3.2
N#Cc1cnn2ccc(-c3cc(N4CCOCC4)ccc3[N+](=O)[O-])nc12,1.0,7.7,-25.6,2.6,8.9,5.9
CC(C)(C)c1cc(N)n2nc(C(C)(C)C)cc2n1,-0.1,-4.4,-59.0,2.5,-0.1,-3.9
O=C(CSc1nnc(CNC(=O)c2ccco2)o1)Nc1cccc(Cl)c1,.,-1.4,-23.8,.,.,.
SMILES,bCat nuc transl,IEC-6 tox,KLF5 inh,MT stabilizer,BaF3 parental,Ba/F3 V617F tox
c1ccc2c(NCCCN3CCOCC3)c3ccccc3nc2c1,1.0,5.4,-29.0,33.8*,3.3,-5.5
O=C(Cn1ccc([N+](=O)[O-])n1)N1CCCCC1,-0.9,3.5,-2.1,4.6,42.6*,-1.8
CC(=O)Nc1nc(NCc2ccccc2Cl)n(-c2ccccc2)n1,.,-6.3,-15.9,.,.,.
CCCCN(CC)S(=O)(=O)c1ccc(C(=O)Nc2nnc(CSC)o2)cc1,-0.3,46.1*,45.6,4.0,42.1*,-0.9
CCN1C(=O)CC(N2CCN(CC(=O)NC(C)C)CC2)C1=O (centres undefined),.,4.0,-16.5,2.7,7.9,1.5
C=CCC(C#Cc1ccccc1)[N+](C)(C)CC=C (centres undefined),0.2,-1.0,-20.4,2.3,50.0*,40.6*
COc1ccccc1NC(=O)COc1ccccc1C(=O)c1cnn(-c2ccccc2)c1,-3.0,2.5,-85.0,7.6,5.9,0.3
Cc1cc(=O)n(-c2ccc(O)cc2)[nH]1,-0.9,4.2,13.2,2.5,60.2*,51.2*
